Laboratory results published in ChEMBL document CHEMBL4321800, “Synthesis, Identification, and Structure-Activity Relationship Analysis of GATA4 and NKX2-5 Protein-Protein Interaction Modulators” (J Med Chem, 2019).

What follows are molecules tested against GATA4/NKX2-5 (Mus musculus) (UniProt Q08369+P42582) (assay: Modulation of mouse GATA4/mouse NKX2-5 protein-protein interaction expressed in Chlorocebus aethiops COS1 cells harboring 3xHA reporter gene assessed as transcriptional synergy at 10 uM after 24 hrs by luciferase reporter gene assay relative to control). Conditions: not given.
Assay type: cell-based
Outline: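 COS-1 cells seeded 14 000/well, grown overnight, then transfected for 6 h in serum- and antibiotic-free medium with pGL3-3xHA reporter (three NKX2-5 sites, 100 ng/well) plus pMT2-GATA4 and pMT2-NKX2-5 (total 50 ng/well), Fugene 6 at 1:3 DNA/reagent. Compound or 0.1% DMSO vehicle for 24 h, then luminescence read. Triplicates, Grubbs outliers removed, expressed as % of control.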

| Activity [%] | SMILES |
| --- | --- |
| 91 | CCN(CC)c1ccc(N(C)C(=S)c2c(-c3ccccc3)noc2C)cc1 |
| 110 | CCN(CC)c1ccc(/N=C(\SCCF)c2c(-c3ccccc3)noc2C)cc1 |
| 84 | C#Cc1ccc(NC(=O)c2c(-c3ccccc3)noc2C)cc1 |
| 86 | CCN(CC)c1ccc(/N=C(\SC)c2c(-c3ccccc3)noc2C)cc1 |
| 89 | CCN(CC)c1ccc(NC(=O)c2c(-c3cc(Br)cs3)noc2C)cc1 |
| 97 | Cc1onc(-c2ccccc2)c1C(=O)Nc1ccc(OCCN2CCOCC2)cc1 |
| 110 | CCN(CC)c1ccc(NC(=O)c2c[nH]nc2-n2cnnn2)cc1 |
| 98 | Cc1onc(-c2ccccc2)c1C(=O)Nc1ccc(C(=O)O)cc1 |
| 100 | CCN(CC)c1ccc(NCc2c(-c3ccccc3)noc2C)cc1 |
| 90 | Cc1onc(-c2ccccc2)c1C(=O)Nc1ccc(C(=O)OCC#N)cc1 |
| 84 | CCN(CC)c1ccc(NC(=O)c2c(-c3ccccc3)nnn2C)cc1 |
| 67 | CCN(CCO)c1ccc(NC(=O)c2c(-c3ccccc3)noc2C)cc1 |
| 69 | CCN(CC)c1ccc(NC(=O)c2c(-c3ccccc3)noc2C)cc1Cl |
| 110 | CCCOC(=O)c1ccc(OCc2c(-c3ccccc3)noc2C)cc1 |
| 98 | CCN(CC)c1ccc(NS(=O)(=O)c2c(-c3ccccc3)noc2C)cc1 |
| 92 | CCN(CC)C(=O)c1ccc(OCc2c(-c3ccccc3)noc2C)cc1 |
| 87 | CCC(O)c1ccc(OCc2c(-c3ccccc3)noc2C)cc1 (racemic) |
| 100 | CCN(CC)c1ccc(/N=C/c2c(-c3ccccc3)noc2C)cc1 |
| 85 | Cc1onc(-c2ccccc2)c1COc1ccc([N+](=O)[O-])cc1 |
| 84 | CCN(CC)c1ccc(NC(=O)c2ccnc(C(F)(F)F)c2)cc1 |

| Activity [%] | SMILES |
| --- | --- |
| 99 | Cc1onc(-c2ccccc2)c1C(=O)Nc1ccc(N(C)C)cc1 |
| 66 | CCN(CC)c1ccc(NC(=O)c2c(-c3c(Cl)ccc([N+](=O)[O-])c3Cl)noc2C)cc1 |
| 70 | CCN(CC)c1ccc(NC(=O)c2c(-c3ccc(Br)cc3)noc2C)cc1 |
| 75 | CCN(c1ccc(NC(=O)c2c(-c3ccccc3)noc2C)cc1[N+](=O)[O-])C(C)C |
| 62 | CCN(CC)c1ccc(NC(=O)c2cnn(C)c2-c2ccccc2)cc1 |
| 100 | CCN(CC)c1ccc(NC(=O)c2nn(-c3ccccc3)nc2C)cc1 |
| 92 | COC(=O)c1ccc(NC(=O)c2c(-c3ccccc3)noc2C)cc1 |
| 120 | CCN(CC)c1ccc(NC(=O)c2ncoc2-c2ccco2)cc1 |
| 100 | Cc1onc(-c2ccccc2)c1COc1ccc(C(=O)N(C)CCCO)cc1 |
| 80 | CCN(CC)c1ccc(N(Cc2c(-c3ccccc3)noc2C)C(C)=O)cc1 |
| 84 | CCN(CC)c1ccc(NC(=O)c2c(-c3ccccc3[N+](=O)[O-])noc2C)cc1 |
| 99 | CCN(CC)c1ccc(NC(=S)c2c(-c3ccccc3)noc2C)cc1 |
| 100 | Cc1onc(-c2ccccc2)c1COc1ccc(C(=O)OCc2ccoc2)cc1 |
| 110 | Cc1onc(-c2ccccc2)c1C(=O)Nc1ccc(C(=O)OCCN(C)C)cc1 |
| 85 | CCN(CC)c1ccc(NC(=O)c2cc(-c3ccc(Br)cc3)oc2C(F)(F)F)cc1 |
| 76 | CCN(c1ccc(NC(=O)c2c(-c3ccccc3)noc2C)cc1N)C(C)C |
| 78 | CCN(CC)c1ccc(NC(=O)c2nnn(C)c2-c2ccccc2)cc1 |
| 66 | CCN(CC)c1ccc(N(Cc2ccccc2)C(=O)c2c(-c3ccccc3)noc2C)cc1 |
| 110 | CCN(CC)c1ccc(NC(=O)C2CCCC2)cc1 |
| 100 | Cc1onc(-c2cccc([N+](=O)[O-])c2)c1C(=O)Nc1ccc(N(C)C)cc1 |

| Activity [%] | SMILES |
| --- | --- |
| 79 | CCN(CC)c1ccc(N(CCF)C(=O)c2c(-c3ccccc3)noc2C)cc1 |
| 68 | CCN(CC)c1ccc(NC(=O)c2c(C(F)(F)F)nn(C)c2Oc2ccccc2)cc1 |
| 93 | Cc1cc(NC(=O)c2c(-c3ccccc3)noc2C)ccc1C(C)C |
| 79 | Cc1onc(-c2ccccc2)c1C(=O)Nc1ccc2c(c1)C(=O)CC2 |
| 94 | CCN(CC)c1ccc(C(=O)Nc2c(-c3ccccc3)noc2C)cc1 |
| 110 | CCN(CC)c1ccc(NC(=O)c2c(-c3ccc(-c4ccc(F)cc4)cc3)noc2C)cc1 |
| 110 | CCN(CC)c1ccc(NC(=O)c2c(SC)nsc2SC)cc1 |
| 91 | CCN(CC)c1ccc(NC(=O)c2c(-c3ccccc3)nnn2CCOC)cc1 |
| 100 | CCN(CC)c1ccc(NC(=O)c2c(-c3ccccn3)noc2C)cc1 |
| 82 | CCN(CC)c1ccc(CN(C)c2c(-c3ccccc3)noc2C)cc1 |
| 83 | CC[N+](C)(c1ccc(NC(=O)c2c(-c3ccccc3)noc2C)cc1)C(C)C (centres undefined) |
| 87 | CCN(CC)c1ccc(NC(=O)c2c(-c3ccccc3)nnc3ccccc23)cc1 |
| 110 | CCN(CC)c1ccc(NC(=O)c2ncoc2-c2ccccc2)cc1 |
| 96 | CCN(CC)c1ccc(/C=N/c2c(-c3ccccc3)noc2C)cc1 |
| 110 | CCN(CC)c1ccc(NC(=O)c2c(-c3c(Cl)cccc3Cl)noc2C)cc1 |
| 100 | CCN(CC)c1ccc(NC(=O)c2ccoc2CCc2cccs2)cc1 |
| 100 | CCN(CC)c1ccc(NC(=O)c2c(-c3ccc([N+](=O)[O-])cc3)noc2C)cc1 |
| 85 | CCN(CC)c1ccc(CN(C(=O)Nc2ccc(C#N)cc2)c2c(-c3ccccc3)noc2C)cc1 |
| 99 | Cc1onc(-c2ccccc2)c1COc1ccc(C(=O)OCC(C)C)cc1 |
| 110 | CCN(CC)c1ccc(NC(=O)c2ccsc2)cc1 |

The molecules below were run on COS-1 (assay: Induction of necrosis in Chlorocebus aethiops COS1 cells assessed as LDH release at 1 to 30 uM after 24 hrs by LDH assay relative to control). Conditions: cos-1, 24 h.
Assay type: cell-based
Outline: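 COS-1 cells in DMEM with 10% FBS at 37 °C, 5% CO₂, plated 10 000/well and exposed next day to 1–30 μM for 24 h. Medium samples mixed with NAD, iodonitrotetrazolium, lactate and phenazine methosulfate in 0.2 M Tris-HCl pH 8.2, 30 min at room temperature. Stopped with acetic acid, A490 read and normalized to maximal and spontaneous release.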

| SMILES | Activity [%] |
| --- | --- |
| CCN(CC)c1ccc(NC(=O)c2ccnn2-c2ccccc2)cc1 | < 8 |
| CN(C)c1ccc(NCc2c[nH]nc2-c2ccc(F)cc2)cc1 | < 8 |
| CCCn1nnc(-c2ccccc2)c1C(=O)Nc1ccc(N(CC)CC)cc1 | < 8 |
| CC[N+](O)(CC)c1ccc(NC(=O)c2c(-c3ccccc3)noc2C)cc1.O=C([O-])c1cccc(Cl)c1 | < 8 |
| CCN(CC)c1ccc(NCc2c[nH]nc2-c2cc(F)cc(F)c2)cc1 | < 8 |
| COc1ccc(-c2cc(N)nn2C(=O)c2c(-c3ccccc3)noc2C)cc1 | < 8 |
| CCN(CC)c1ccc(/C=N/c2c(-c3ccccc3)noc2C)c(O)c1 | < 8 |
| Cc1onc(-c2ccccc2)c1C(=O)Nc1ccc(OCc2ccccc2)cc1 | < 8 |
| CCN(CC)c1ccc(NC(=O)c2c[nH]nc2-c2ccccc2)cc1 | < 8 |
